From ChEMBL document CHEMBL1781999, “Lead optimization of aryl and aralkyl amine-based triazolopyrimidine inhibitors of Plasmodium falciparum dihydroorotate dehydrogenase with antimalarial activity in mice” (J Med Chem, 2011)
Values after ≈ are worked out from the molar mass of the structure shown. Active and inactive are the calls of the source. No cut-off for these calls is given here.

Legend:
Rattus norvegicus [1] = assay: Toxicity in Sprague-Dawley rat assessed as adverse effects at 20 mg/kg, po; type: organism-based; design: dose 20 mg/kg, route oral; conditions: in vivo
Procedure, shortened: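 Male Sprague Dawley rats, fasted overnight, given compound as a 10 min IV jugular infusion (solution) or by oral gavage (suspension), n=2 per group. Monitored through 24 h of cannula blood sampling.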

[2] = Partition coefficient, log D of the compound at pH 7.4 by UV-HPLC analysis; conditions: octanol/water
Mus musculus [3] = assay: Time duration above 1 uM plasma concentration in Swiss mouse at 20 mg/kg, po; type: ADME, organism-based; design: dose 20 mg/kg, route oral; conditions: in vivo
Procedure, shortened: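 Non-fasted male Swiss outbred mice given a single gavage dose in suspension (0.5% Na-CMC, 0.5% benzyl alcohol, 0.4% Tween 80). One mouse per time point; blood taken by cardiac puncture under isoflurane into stabilizer over 24 h. Plasma measured by LC-MS; time above 1 μM read directly from the concentration-time profile.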

[4] = target: T1, Dihydroorotate dehydrogenase (Plasmodium falciparum, UniProt Q54A96); assay: Inhibition of His6-tagged recombinant Plasmodium falciparum dihydroorotate dehydrogenase expressed in Escherichia coli using L-dihydroorotate as substrate after 5 to 10 mins by DCIP dye-based assay
T1 sequence (Q54A96 whole entry): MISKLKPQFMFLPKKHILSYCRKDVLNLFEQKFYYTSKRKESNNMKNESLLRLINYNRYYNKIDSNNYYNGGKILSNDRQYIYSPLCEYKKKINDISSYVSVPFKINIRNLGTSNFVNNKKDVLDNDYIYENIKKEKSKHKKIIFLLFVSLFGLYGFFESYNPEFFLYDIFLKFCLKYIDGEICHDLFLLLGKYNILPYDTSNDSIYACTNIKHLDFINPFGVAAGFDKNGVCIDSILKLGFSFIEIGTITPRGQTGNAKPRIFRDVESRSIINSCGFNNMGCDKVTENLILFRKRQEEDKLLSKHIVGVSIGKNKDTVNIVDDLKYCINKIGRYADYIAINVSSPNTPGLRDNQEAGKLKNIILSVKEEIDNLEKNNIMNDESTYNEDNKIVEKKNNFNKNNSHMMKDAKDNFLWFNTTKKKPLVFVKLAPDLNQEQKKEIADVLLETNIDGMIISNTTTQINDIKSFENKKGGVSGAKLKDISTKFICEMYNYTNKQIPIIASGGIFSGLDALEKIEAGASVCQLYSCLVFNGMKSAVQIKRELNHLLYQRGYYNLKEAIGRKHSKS

Liver microsomes = assay: Intrinsic clearance in human liver microsome assessed per mg of protein at 1 uM after 60 mins by LC-MS analysis; type: ADME; conditions: microsomes, 1 h, 1 µM
Procedure, shortened: (§1)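 Microsomal stability. Compound at 1 μM with liver microsomes (0.4 mg/mL protein) in 0.1 M phosphate pH 7.4 at 37 °C. Started with an NADPH-regenerating system plus MgCl2; controls lacked NADPH. Quenched with cold acetonitrile at time points up to 60 min. Parent loss measured by LC-MS and fitted to exponential decay to give CLint.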

Plasmodium falciparum [5] = assay: Antimalarial activity against Plasmodium falciparum 3D7 infected in human A positive erythrocytes by [3H]hypoxanthine uptake assay in presence of serum in medium; type: functional, organism-based
Procedure, shortened: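 Growth read by [3H]-hypoxanthine uptake. Each concentration run in quadruplicate and fitted to a four-parameter variable-slope log[I]-response model for 50% growth inhibition.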

[6] = Plasma protein binding in rat by ultracentrifugation analysis; type: ADME, cell-free; conditions: read-out: PPB (converted)
Procedure, shortened: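 Rat plasma spiked at 200 and 2000 ng/mL, then ultracentrifuged at 223,000 × g for 4.2 h at 37 °C. Free drug in the supernatant plasma water was compared with total drug in non-centrifuged plasma kept at 37 °C for the same time, giving fraction bound.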

Mus musculus [7] = assay: Toxicity in Plasmodium berghei ANKA NK65 infected Swiss Webster mouse assessed as adverse effect at 50 mg/kg, po bid for 4 days; type: organism-based; design: dose 50 mg/kg, route oral; conditions: in vivo, 96 h
Rattus norvegicus [8] = organism: Rattus norvegicus; assay: Toxicity in Sprague-Dawley rat assessed as adverse effects; conditions: in vivo
Plasmodium berghei ANKA [9] = assay: Antimalarial activity against Plasmodium berghei ANKA NK65 infected in Swiss Webster mouse assessed as complete cure of animal at 50 mg/kg, po bid measured on day 7 by light microscopic analysis; type: functional, organism-based; design: dose 50 mg/kg
Plasmodium falciparum [10] = assay: Antimalarial activity against Plasmodium falciparum 3D7 infected in human A positive erythrocytes by [3H]hypoxanthine uptake assay in presence of serum in medium albumax; type: functional, organism-based
Mus musculus [11] = assay: Cmax in Swiss mouse at 20 mg/kg, po measured after 24 hrs by LC-MS analysis; type: ADME, organism-based; design: dose 20 mg/kg, route oral; conditions: in vivo
Procedure, shortened: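 Non-fasted male Swiss outbred mice given a single oral gavage dose in 0.5% w/v sodium carboxymethylcellulose, 0.5% v/v benzyl alcohol, 0.4% v/v Tween 80. One mouse per time point, cardiac blood under isoflurane, sampling to 24 h. Plasma stabilized, acetonitrile-precipitated, quantified by LC-MS against blank-plasma standards; Cmax read from concentration-time profile.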

[12] = Inhibition of His6-tagged recombinant Plasmodium berghei dihydroorotate dehydrogenase expressed in Escherichia coli using L-dihydroorotate as substrate after 10 to 15 mins by DCIP dye-based assay; conditions: in the assay text read “5 to 10 mins” for “10 to 15 mins”
Procedure, shortened: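 Truncated soluble enzyme lacking the N-terminal membrane domain. Final concentrations: 0.2 mM L-dihydroorotate, 0.02 mM CoQD, 0.12 mM DCIP. Reaction started with 10 nM enzyme and read at 600 nm for 5–10 min at 20 °C. Inhibitor 0.01–100 μM in 3-fold steps, in triplicate. IC50 from a three-parameter fit of vi/vo from initial rates.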

Mus musculus [13] = assay: Toxicity in Swiss mouse assessed as adverse effect at 20 mg/kg, po measured after 24 hrs; type: organism-based; design: dose 20 mg/kg, route oral; conditions: in vivo
Plasmodium berghei ANKA [14] = assay: Antimalarial activity against Plasmodium berghei ANKA NK65 infected in Swiss Webster mouse assessed as complete cure of animal at 100 mg/kg, po qd measured on day 7 by light microscopic analysis; type: functional, organism-based; design: dose 100 mg/kg
Procedure, shortened: (§2)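 Female Swiss Webster mice, 8-10 weeks old (20-22 g), infected intraperitoneally with 2 × 10^7 P. berghei NK65 ANKA-infected erythrocytes. Oral doses in CMC vehicle (200 μL), first given 3 h post-infection, then at 24, 48 and 72 h. Parasitemia followed daily from 24 h by light microscopy at 1000× oil immersion, counting ≥10 fields of >100 erythrocytes. Mice losing ≥20% body weight were euthanized.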

[15] = Aqueous solubility of the compound in phosphate buffer at pH 6.5; type: physicochemical; conditions: phosphate buffer, read-out: solubility
Procedure, shortened: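 Non-equilibrium solubility. Concentrated DMSO stocks were diluted into pH 6.5 phosphate buffer (final DMSO 1% v/v) and precipitation was monitored by nephelometry. Solubility is given as the concentration range just before a turbidity signal rose above background.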

Liver = assay: Intrinsic clearance in mouse liver microsome assessed per mg of protein at 1 uM after 60 mins by LC-MS analysis; type: ADME; conditions: microsomes, 1 h; procedure, shortened: as §1
[16] = Plasma protein binding in human by albumin chromatographic method; type: ADME, cell-free; conditions: read-out: PPB (converted)
[17] = target: Dihydroorotate dehydrogenase (quinone), mitochondrial (Homo sapiens, UniProt Q02127); assay: Inhibition of His6-tagged recombinant human dihydroorotate dehydrogenase expressed in Escherichia coli using L-dihydroorotate as substrate after 5 to 10 mins by DCIP dye-based assay
Mus musculus [18] = assay: Toxicity in Plasmodium berghei ANKA NK65 infected Swiss Webster mouse assessed as adverse effect at 3 to 100 mg/kg, po qd for 4 days; type: organism-based; design: dose 3-100 mg/kg, route oral; conditions: in vivo, 96 h; procedure, shortened: as §2

Dihydroorotate dehydrogenase (quinone), mitochondrial, sequence (Q02127 whole entry): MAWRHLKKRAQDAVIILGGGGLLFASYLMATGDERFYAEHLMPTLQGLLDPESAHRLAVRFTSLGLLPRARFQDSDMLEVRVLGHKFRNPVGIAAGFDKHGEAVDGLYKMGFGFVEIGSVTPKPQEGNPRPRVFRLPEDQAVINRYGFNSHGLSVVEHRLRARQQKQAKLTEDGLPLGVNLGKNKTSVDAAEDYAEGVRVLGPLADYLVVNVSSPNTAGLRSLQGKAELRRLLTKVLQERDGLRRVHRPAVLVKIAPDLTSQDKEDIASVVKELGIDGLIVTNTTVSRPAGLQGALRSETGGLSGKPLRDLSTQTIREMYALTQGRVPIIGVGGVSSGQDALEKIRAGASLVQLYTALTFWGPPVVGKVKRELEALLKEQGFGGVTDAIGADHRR

Structure (SMILES)	Activity (Rattus norvegicus [1])	logD [2]	Time (Mus musculus [3]) [h]	IC50 [4] [nM]	CL (Liver microsomes) [µL/min/mg]	EC50 (Plasmodium falciparum [5]) [nM]	fraction unbound [6]	Activity (Mus musculus [7])	Activity (Rattus norvegicus [8])	Activity (Plasmodium berghei ANKA [9])	EC50 (Plasmodium falciparum [10]) [nM]	Cmax (Mus musculus [11]) [µM]	IC50 [12] [nM]	Activity (Mus musculus [13])	Activity (Plasmodium berghei ANKA [14])	solubility [15] [µM]	CL (Liver) [µL/min/mg]	fraction unbound [16]	IC50 [17] [nM]	Activity (Mus musculus [18])
Cc1cc(Nc2cc(F)c(C(F)(F)F)c(F)c2)n2ncnc2n1	Non-toxic	2.9	19	190	< 5	1100	0.027	Non-toxic	Non-toxic	inactive	220	33	280	Non-toxic	inactive	9 (≈ 2.96 µg/mL)	< 6	0.034	> 30000	Non-toxic
Cc1cc(Nc2ccc(S(F)(F)(F)(F)F)cc2)n2ncnc2n1	Non-toxic	3	18	130	< 5	1300	0.048	Non-toxic	Non-toxic	inactive	180	12	280	Non-toxic	inactive	71 (≈ 24.9 µg/mL)	< 6	0.046	> 100000	Non-toxic
